Results reported in ChEMBL document CHEMBL1133479 (J Med Chem, 2000).

Columns and labels:
[1] = target: T1, Melatonin receptor type 1B (Homo sapiens, UniProt P49286); assay: Binding affinity for melatonin receptor type 1B, expressed in HEK293 cells (2-[125I]iodomelatonin is used as radioligand); type: cell-based
T1 sequence (P49286 whole entry): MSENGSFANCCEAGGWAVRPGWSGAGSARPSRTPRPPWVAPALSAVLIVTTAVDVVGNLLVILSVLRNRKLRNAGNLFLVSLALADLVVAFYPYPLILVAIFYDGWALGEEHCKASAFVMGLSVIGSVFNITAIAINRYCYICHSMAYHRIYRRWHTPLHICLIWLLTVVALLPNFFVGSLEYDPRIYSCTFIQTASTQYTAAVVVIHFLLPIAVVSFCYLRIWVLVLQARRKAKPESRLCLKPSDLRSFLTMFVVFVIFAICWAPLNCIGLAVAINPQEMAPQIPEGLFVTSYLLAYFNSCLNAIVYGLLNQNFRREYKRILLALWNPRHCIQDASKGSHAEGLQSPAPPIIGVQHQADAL

[2] = Melanophore aggregation of the dermal melanocytes of Xenopus laevis tadpoles; type: functional
[3] = target: Melatonin receptor type 1A (Homo sapiens, UniProt P48039); assay: Binding affinity for human melatonin receptor type 1A, expressed in HEK293 cells (2-[125I]iodomelatonin is used as radioligand); type: cell-based
[4] = Melanophore aggregation of the dermal melanocytes of Xenopus laevis tadpoles with regard to melatonin (=1); type: functional
Melatonin receptor = Melatonin receptor (Gallus gallus, UniProt P49288+P51050+P49285); assay: Binding affinity is evaluated for chicken brain melatonin receptor using 2-[125I]iodomelatonin as radioligand
[5] = Percentage of maximum effect observed with regard to that of melatonin (100%); type: functional
Outline: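 Tadpole skin-lightening assay (melanophore index, 5 concentrations, 15 min exposure).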

[6] = compound is evaluated for melanophore aggregation of the dermal melanocytes of Xenopus laevis tadpoles with regard to melatonin (=1); type: functional

Melatonin receptor type 1A, sequence (P48039 whole entry): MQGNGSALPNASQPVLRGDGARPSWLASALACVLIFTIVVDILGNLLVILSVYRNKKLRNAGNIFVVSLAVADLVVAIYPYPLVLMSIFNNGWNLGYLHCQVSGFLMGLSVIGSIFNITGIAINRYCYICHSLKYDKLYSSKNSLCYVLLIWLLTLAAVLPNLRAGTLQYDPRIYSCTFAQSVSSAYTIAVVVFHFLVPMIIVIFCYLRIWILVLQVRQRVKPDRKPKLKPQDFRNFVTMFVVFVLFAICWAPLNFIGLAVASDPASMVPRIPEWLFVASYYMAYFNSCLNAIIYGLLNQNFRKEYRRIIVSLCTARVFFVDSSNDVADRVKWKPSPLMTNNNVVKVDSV

For `COc1ccc2cccc3c2c1CCC3CNC(C)=O` (configuration not stated), the Ki [1] was 0.41 nM, the EC50 [2] was 57.8 nM and the Ki [3] was 0.8 nM. The Potency [4] was 0.11 and the Ki (Melatonin receptor) was 0.9 nM.
In the case of `COc1ccc2ccc(OC)c3c2c1CCC3CNC(C)=O` (configuration not stated), the Ki [1] is reported as 0.145 nM, the EC50 [2] is reported as 0.025 nM and the Ki [3] is reported as 0.015 nM. It also gave a Potency [4] of 271.6 and a Ki (Melatonin receptor) of 0.054 nM.
`CCCC(=O)NCCC1CCc2c(OC)ccc3cccc1c23` (configuration not stated) gave a Ki (Melatonin receptor) of 28.1 nM.
Work on `COc1ccc2cccc3c2c1C(CCNC(C)=O)C3` (configuration not stated) yielded a Ki [1] of 0.59 nM, an EC50 [2] of over 1000 nM and a Ki [3] of 0.41 nM. For the same compound, the Effect [5] was 50% and the Ki (Melatonin receptor) was 2.7 nM.
With `CCCC(=O)NCC1CCc2c(OC)ccc3ccc(OC)c1c23` (single isomer, unassigned; (-)) the Ki (Melatonin receptor) was 0.034 nM.
With `CCC(=O)NCCC1CCc2c(OC)ccc3cccc1c23` (configuration not stated) the Ki [1] was 4.03 nM, the Ki [3] was 2.08 nM and the Ki (Melatonin receptor) was 31.7 nM.
Compound `CCC(=O)NCC1CCc2c(OC)ccc3ccc(OC)c1c23` (configuration not stated) has a Ki [1] of 0.153 nM, a Ki [3] of 0.012 nM and a Ki (Melatonin receptor) of 0.011 nM.
`CCCC(=O)NCC1Cc2cccc3ccc(OC)c1c23` (stereo in doubt; 20c) showed a Ki [1] of 0.35 nM, an EC50 [2] of 0.46 nM and a Ki [3] of 0.37 nM. It also gave a Potency [4] of 14.7 and a Ki (Melatonin receptor) of 0.16 nM.
`O=C(NCCC1Cc2cccc3cccc1c23)C1CC1` (configuration not stated) showed a Ki [1] of 16.2 nM, a Ki [3] of 6.48 nM and a Ki (Melatonin receptor) of 399 nM.
Work on `CCCC(=O)NCCC1Cc2cccc3cccc1c23` (configuration not stated) yielded a Ki [1] of 1.86 nM, a Ki [3] of 6.41 nM and a Ki (Melatonin receptor) of 73.7 nM.
With `COc1ccc2cccc3c2c1C(CCNC(=O)C1CC1)C3` (configuration not stated) the Ki [1] was 41.8 nM, the Ki [3] was 10 nM and the Ki (Melatonin receptor) was 97.1 nM.
`CCCC(=O)NCC1Cc2cccc3ccc(OC)c1c23` (single isomer, unassigned; (+)) gave a Ki [1] of 7.4 nM, a Ki [3] of 3.9 nM and a Ki (Melatonin receptor) of 4.3 nM.
`COc1ccc2cccc3c2c1CCC3CNC(=O)C1CC1` (configuration not stated) showed a Ki [1] of 0.79 nM, a Ki [3] of 0.95 nM and a Ki (Melatonin receptor) of 4.6 nM.
`COc1ccc2ccc(OC)c3c2c1CCC3CCNC(C)=O` (configuration not stated) showed a Ki [1] of 0.55 nM, an EC50 [2] of 2.65 nM and a Ki [3] of 0.2 nM. The Potency [4] was 2.5 and the Ki (Melatonin receptor) was 3.6 nM.
For `CCC(=O)NCC1Cc2cccc3ccc(OC)c1c23` (configuration not stated), the Ki [1] was 0.085 nM, the Ki [3] was 0.1 nM and the Ki (Melatonin receptor) was 0.9 nM.
For `CCCC(=O)NCC1CCc2c(OC)ccc3ccc(OC)c1c23` (stereo in doubt; 15c), the Ki [1] was 0.1 nM, the EC50 [2] was 0.004 nM and the Ki [3] was 0.016 nM. The Potency [4] was 1697 and the Ki (Melatonin receptor) was 0.07 nM.
Work on `O=C(NCC1Cc2cccc3cccc1c23)C1CC1` (configuration not stated) yielded a Ki [1] of 0.57 nM, a Ki [3] of 1.06 nM and a Ki (Melatonin receptor) of 40.5 nM.
`COc1ccc2ccc(OC)c3c2c1CCC3CNC(=O)C1CC1` (configuration not stated) gave a Ki [1] of 0.26 nM, a Ki [3] of 0.026 nM and a Ki (Melatonin receptor) of 0.13 nM.
With `CCCC(=O)NCC1CCc2c(OC)ccc3ccc(OC)c1c23` (single isomer, unassigned; (+)) the Ki (Melatonin receptor) was 0.31 nM.
With `CCCC(=O)NCC1CCc2cccc3ccc(OC)c1c23` (configuration not stated) the Ki [1] was 0.069 nM, the EC50 [2] was 0.08 nM and the Ki [3] was 0.008 nM. It also gave a Potency [4] of 84.8 and a Ki (Melatonin receptor) of 0.02 nM.
`CCCC(=O)NCC1Cc2cccc3ccc(OC)c1c23` (single isomer, unassigned; (-)) showed a Ki [1] of 0.034 nM, a Ki [3] of 0.03 nM and a Ki (Melatonin receptor) of 0.15 nM.
For `CCCC(=O)NCCC1Cc2cccc3ccc(OC)c1c23` (configuration not stated), the Ki [1] was 0.34 nM, the Ki [3] was 0.37 nM and the Ki (Melatonin receptor) was 2.4 nM.
With `CC(=O)NCCC1Cc2cccc3cccc1c23` (configuration not stated) the Ki [1] was 3.83 nM, the EC50 [2] was over 1000 nM and the Ki [3] was 6.5 nM. It also gave an Effect [5] of under 50% and a Ki (Melatonin receptor) of 123.3 nM.
`CCC(=O)NCC1CCc2c(OC)ccc3cccc1c23` (configuration not stated) showed a Ki [1] of 0.13 nM, a Ki [3] of 0.19 nM and a Ki (Melatonin receptor) of 0.7 nM.
Work on `COc1ccc2ccc(OC)c3c2c1CCC3CCNC(=O)C1CC1` (configuration not stated) yielded a Ki [1] of 1.59 nM, a Ki [3] of 0.66 nM and a Ki (Melatonin receptor) of 11.2 nM.
Compound `CCCC(=O)NCC1CCc2cccc3cccc1c23` (configuration not stated) has a Ki [1] of 0.18 nM and a Ki (Melatonin receptor) of 3.2 nM.
Work on `CCCC(=O)NCC1Cc2cccc3cccc1c23` (configuration not stated) yielded a Ki [1] of 0.093 nM, an EC50 [2] of 26 nM and a Ki [3] of 0.79 nM. The Effect [5] was under 50% and the Ki (Melatonin receptor) was 4.3 nM.
With `CCC(=O)NCC1Cc2cccc3cccc1c23` (configuration not stated) the Ki [1] was 0.22 nM, the Ki [3] was 2.65 nM and the Ki (Melatonin receptor) was 14.3 nM.
`CCCC(=O)NCC1CCc2c(OC)ccc3cccc1c23` (stereo in doubt; 13c (+)) showed a Ki [1] of 4.07 nM, a Ki [3] of 2.9 nM and a Ki (Melatonin receptor) of 21.7 nM.
`CCC(=O)NCCC1CCc2c(OC)ccc3ccc(OC)c1c23` (configuration not stated) gave a Ki [1] of 0.55 nM, a Ki [3] of 0.07 nM and a Ki (Melatonin receptor) of 0.8 nM.
For `COc1ccc2cccc3c2c1C(CCNC(C)=O)CC3` (configuration not stated), the Ki [1] was 0.39 nM, the EC50 [2] was 428 nM and the Ki [3] was 0.1 nM. The Potency [4] was 0.007 and the Ki (Melatonin receptor) was 24.4 nM.
Work on `COc1ccc2cccc3c2c1C(CNC(C)=O)C3` (configuration not stated) yielded a Ki [1] of 0.12 nM, an EC50 [2] of 5.08 nM and a Ki [3] of 0.12 nM. It also gave a Potency [4] of 1.33 and a Ki (Melatonin receptor) of 2.95 nM.
`COc1ccc2cccc3c2c1C(CNC(=O)C1CC1)C3` (configuration not stated) gave a Ki [1] of 0.31 nM, a Ki [3] of 1.32 nM and a Ki (Melatonin receptor) of 3.8 nM.
`COc1ccc2cccc(CCNC(C)=O)c2c1` [AGOMELATINE] gave an EC50 [2] of 0.53 nM and a Potency [4] of 0.8.
For `CCCC(=O)NCCC1CCc2cccc3ccc(OC)c1c23` (configuration not stated), the Ki (Melatonin receptor) was 0.43 nM.
Compound `CC(=O)NCC1Cc2cccc3cccc1c23` (configuration not stated) has a Ki [1] of 0.51 nM, an EC50 [2] of over 1000 nM and a Ki [3] of 4.24 nM. It also gave an Effect [5] of under 50% and a Ki (Melatonin receptor) of 36.1 nM.
In the case of `CCC(=O)NCCC1Cc2cccc3ccc(OC)c1c23` (configuration not stated), the Ki [1] is reported as 0.24 nM, the Ki [3] is reported as 0.22 nM and the Ki (Melatonin receptor) is reported as 4.75 nM.
`COc1ccc2cccc3c2c1CCC3CCNC(C)=O` (configuration not stated) showed a Ki [1] of 11.8 nM, an EC50 [2] of over 1000 nM and a Ki [3] of 8.9 nM. For the same compound, the Effect [5] was 50% and the Ki (Melatonin receptor) was 145 nM.
For `COc1ccc2cccc3c2c1CCC3CCNC(=O)C1CC1` (configuration not stated), the Ki [1] was 13.2 nM, the Ki [3] was 1.89 nM and the Ki (Melatonin receptor) was 43.4 nM.
`COc1ccc2cccc3c2c1C(CNC(C)=O)CC3` (configuration not stated) showed a Ki [1] of 0.094 nM, an EC50 [2] of 0.1 nM and a Ki [3] of 0.01 nM. It also gave a Potency [4] of 67.9 and a Ki (Melatonin receptor) of 0.04 nM.
For `CC(=O)NCC1CCc2cccc3cccc1c23` (configuration not stated), the Ki [1] was 0.22 nM, the Ki [3] was 1.2 nM and the Ki (Melatonin receptor) was 5.5 nM.
Compound `CCCC(=O)NCC1CCc2c(OC)ccc3cccc1c23` (single isomer, unassigned; (-)) has a Ki [1] of 0.068 nM, a Ki [3] of 0.11 nM and a Ki (Melatonin receptor) of 0.8 nM.
Work on `CCC(=O)NCCC1Cc2cccc3cccc1c23` (configuration not stated) yielded a Ki [1] of 1.86 nM, a Ki [3] of 4.34 nM and a Ki (Melatonin receptor) of 101.8 nM.
In the case of `CCCC(=O)NCCC1CCc2c(OC)ccc3ccc(OC)c1c23` (configuration not stated), the Ki [1] is reported as 0.19 nM, the EC50 [2] is reported as 0.18 nM and the Ki [3] is reported as 0.057 nM. The Potency [4] was 37.7 and the Ki (Melatonin receptor) was 0.14 nM.
For `CCCC(=O)NCC1CCc2c(OC)ccc3cccc1c23` (stereo in doubt; 13c), the Ki [1] was 0.11 nM, the EC50 [2] was 1.61 nM and the Ki [3] was 0.45 nM. For the same compound, the Potency [6] was 13.3 and the Ki (Melatonin receptor) was 0.36 nM.
